We go through four compounds from ChEMBL document CHEMBL4602713, “Quantitative Proteomics Reveals Cellular Off-Targets of a DDR1 Inhibitor” (ACS Med Chem Lett, 2020).

Activity calls are given as the source filed them. No cut-off for these calls is given here.

One data set deals with MDA-MB-231. The data set is described as follows: Antiproliferative activity against human MDA-MB-231 cells overexpressing cathepsin D assessed as growth inhibition.
The test system of another data set is SK-BR-3. The data set is described as follows: Antiproliferative activity against human SKBR3 cells overexpressing cathepsin D assessed as growth inhibition.
The next data set relates to MCF7. Description: Antiproliferative activity against human MCF7 cells overexpressing cathepsin D assessed as growth inhibition.
The target of data set [1] is T1, Cathepsin D (Homo sapiens, UniProt P07339). Description: Binding affinity to cathepsin D in human H1299 cells assessed as increase in thermal stability of heavy chain at 10 uM incubated for 2 hrs followed by compound washout twice with PBS buffer to remove excess compound and further heated at 95 degree C for 10 mins by CETSA. The format is ADME, cell-based. Particulars: nci-h1299, 2 h. In outline:
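For the cellular thermal shift assay, live H1299 cells were treated with compound or DMSO. The thermal stability of the mature CTSD heavy chain was then compared between the two.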

In data set [2] the target is T1, Cathepsin D. The data set is described as follows: Inhibition of cathepsin D (unknown origin) at 50 to 200 uM.
Data set [3] has as its target T2, Epithelial discoidin domain-containing receptor 1 (Homo sapiens, UniProt Q08345). The data set is described as follows: Inhibition of human GST-tagged DDR1 (440 to 876 residues) expressed in baculovirus expression system using fluorescein-Poly GAT as substrate incubated for 1 to 2 hrs in presence of ATP by TR-FRET assay.
Data set [4] is described as follows: Drug distribution in human H1299 cells cytosol incubated for 4 hrs followed cellular conjugation with tetrazine-TAMRA immunofluorescence microscopy. The format is ADME, subcellular, NCI-H1299. An outline of the steps: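 Live H1299 cells were incubated with the TCO-bearing probe for 4 h, fixed, permeabilised and conjugated with tetrazine-TAMRA. After washing with fresh medium, cells were imaged by microscopy alongside anti-DDR1 immunofluorescence staining.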

The target in data set [5] is T1, Cathepsin D. Description: Binding affinity to cathepsin D in human […] cells assessed as protein labeling at 0.5 to 1 uM pretreated with lysosomal neutralizing agent ammonium chloride for 30 mins followed by compound treatment by pull down based Western blot analysis. Format: ADME, cell-based. An outline of the steps:
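Live H1299 cells were first treated with 10 mM ammonium chloride for 30 min to neutralise lysosomes. Probe labelling followed, with pull-down and Western blot for CTSD.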

The nature of data set [6]: Drug localization in cellular membrane of human H1299 cells conjugated with TAMRA-N3 incubated for 2 to 6 hrs followed by compound washout twice with PBS buffer to remove excess compound and further irradiated with UV-light for 20 mins by Hoechst staining based confocal microscopy. The note with it: nci-h1299. The format is ADME, cell membranes. An outline of the steps:
(§1)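 H1299 cells were incubated with the probe, with or without excess parent inhibitor, then UV cross-linked. Cells were fixed, permeabilised, clicked to TAMRA-N3 and imaged by confocal microscopy with nuclear staining and DIC. Negative control samples were included.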

In data set [7] the target is T2, Epithelial discoidin domain-containing receptor 1. The data set is described as follows: Binding affinity to DDR1 in TAMRA-N3 conjugated human […] cells assessed as labeling band formation at 1 to 2 uM incubated for 1 to 3 hrs followed irradiation with UV-light at 365 nm for 20 mins by gel fluorescence scanning analysis. In outline: (§2)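 Live H1299 cells or H1299 lysate were incubated with the photoaffinity probe for 1–3 h, then irradiated at 365 nm for 20 min. Labelled proteins were clicked to TAMRA-N3, separated by SDS-PAGE and detected by in-gel fluorescence scanning.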

The nature of data set [8]: Drug localization in cytoplasm of human H1299 cells conjugated with TAMRA-N3 incubated for 2 to 6 hrs followed by compound washout twice with PBS buffer to remove excess compound and further irradiated with UV-light for 20 mins by Hoechst staining based confocal microscopy. Format: ADME, subcellular. The note with it: nci-h1299. In outline:
as §1

Data set [9] addresses T1, Cathepsin D. Description: Binding affinity to cathepsin D in TAMRA-N3 conjugated human […] cells assessed as fluorescence band formation with molecular weight of 30 kDa at 1 to 2 uM incubated for 2 hrs followed by compound washout to remove excess compound and further irradiated with UV-light at 365 nm for 20 mins by pull down assay. The format is ADME. In outline: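 Live H1299 cells were labelled with the photoaffinity probe and UV cross-linked. Labelled proteins were pulled down and detected by Western blot; CTSD was probed with an anti-CTSD antibody. The heavy chain of mature CTSD runs at ~33 kDa.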

Data set [10] deals with T1, Cathepsin D. The data set is described as follows: Binding affinity to cathepsin D in SILAC labeled human H1299 cells assessed as labeling of heavy chain incubated for 3 hrs in presence of excess parent compound followed by compound washout twice with PBS buffer to remove excess compound and further irradiated with UV-light at 365 nm for 20 mins by LC-MS/MS analysis. Format: ADME, cell-based. Details: dose or concentration left out as unconfirmed. The note with it: nci-h1299, 3 h. In outline: (§3)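 SILAC-labelled H1299 cells were treated with the photoaffinity probe for 2–4 h and then UV-irradiated. Labelled proteomes were clicked to biotin-N3, enriched, digested and analysed by LC-MS/MS. Controls (excess parent inhibitor or DMSO) were run in parallel. Biological triplicates were performed, and hits were filtered by SILAC ratios.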

Data set [11] deals with T1, Cathepsin D. The data set is described as follows: Binding affinity to cathepsin D in SILAC labeled human H1299 cells incubated for 3 hrs followed by compound washout twice with PBS buffer to remove excess compound and further irradiated with UV-light at 365 nm for 20 mins by LC-MS/MS analysis. The note with it: nci-h1299, 3 h. On the set-up: dose or concentration left out as unconfirmed. The format is cell-based. In outline: as §3

Data set [12] has as its target T3, Catechol O-methyltransferase (Homo sapiens, UniProt P21964).
T3 sequence (P21964 whole entry): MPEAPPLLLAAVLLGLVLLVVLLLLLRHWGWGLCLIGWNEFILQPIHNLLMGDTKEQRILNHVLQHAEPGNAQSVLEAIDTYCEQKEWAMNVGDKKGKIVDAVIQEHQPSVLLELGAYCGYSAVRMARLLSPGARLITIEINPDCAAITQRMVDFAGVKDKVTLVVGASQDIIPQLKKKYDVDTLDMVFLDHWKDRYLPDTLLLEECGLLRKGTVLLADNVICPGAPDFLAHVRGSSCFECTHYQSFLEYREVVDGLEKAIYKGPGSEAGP
The data set is described as follows: Binding affinity to COMT in SILAC labeled human H1299 cells incubated for 3 hrs followed by compound washout twice with PBS buffer to remove excess compound and further irradiated with UV-light at 365 nm for 20 mins by LC-MS/MS analysis. The format is ADME, cell-based. Particulars: nci-h1299, 3 h. Details: dose or concentration left out as unconfirmed. In outline:
as §3

For data set [13], the target named is T2, Epithelial discoidin domain-containing receptor 1. The data set is described as follows: Binding affinity to DDR1 in TAMRA-N3 conjugated human […] cell lysate assessed as labeling band formation at 1 to 2 uM incubated for 1 to 3 hrs followed irradiation with UV-light at 365 nm for 20 mins by gel fluorescence scanning analysis. An outline of the steps: as §2

The target is the same in data set [14]. Description: Binding affinity to DDR1 in TAMRA-N3 conjugated human […] cells assessed as fluorescence band formation with molecular weight of 110 kDa at 1 to 2 uM incubated for 2 hrs followed by compound washout to remove excess compound and further irradiated with UV-light at 365 nm for 20 mins by pull down assay.
A further data set has as its target Protein GPR107 (Homo sapiens, UniProt Q5VW38). The data set is described as follows: Binding affinity to GPR107 in SILAC labeled human H1299 cells incubated for 3 hrs followed by compound washout twice with PBS buffer to remove excess compound and further irradiated with UV-light at 365 nm for 20 mins by LC-MS/MS analysis. Format: ADME, cell-based. Details: dose or concentration left out as unconfirmed. The note with it: nci-h1299, 3 h. In outline: as §3

T2 sequence (Q08345 whole entry, the tested form may be a part): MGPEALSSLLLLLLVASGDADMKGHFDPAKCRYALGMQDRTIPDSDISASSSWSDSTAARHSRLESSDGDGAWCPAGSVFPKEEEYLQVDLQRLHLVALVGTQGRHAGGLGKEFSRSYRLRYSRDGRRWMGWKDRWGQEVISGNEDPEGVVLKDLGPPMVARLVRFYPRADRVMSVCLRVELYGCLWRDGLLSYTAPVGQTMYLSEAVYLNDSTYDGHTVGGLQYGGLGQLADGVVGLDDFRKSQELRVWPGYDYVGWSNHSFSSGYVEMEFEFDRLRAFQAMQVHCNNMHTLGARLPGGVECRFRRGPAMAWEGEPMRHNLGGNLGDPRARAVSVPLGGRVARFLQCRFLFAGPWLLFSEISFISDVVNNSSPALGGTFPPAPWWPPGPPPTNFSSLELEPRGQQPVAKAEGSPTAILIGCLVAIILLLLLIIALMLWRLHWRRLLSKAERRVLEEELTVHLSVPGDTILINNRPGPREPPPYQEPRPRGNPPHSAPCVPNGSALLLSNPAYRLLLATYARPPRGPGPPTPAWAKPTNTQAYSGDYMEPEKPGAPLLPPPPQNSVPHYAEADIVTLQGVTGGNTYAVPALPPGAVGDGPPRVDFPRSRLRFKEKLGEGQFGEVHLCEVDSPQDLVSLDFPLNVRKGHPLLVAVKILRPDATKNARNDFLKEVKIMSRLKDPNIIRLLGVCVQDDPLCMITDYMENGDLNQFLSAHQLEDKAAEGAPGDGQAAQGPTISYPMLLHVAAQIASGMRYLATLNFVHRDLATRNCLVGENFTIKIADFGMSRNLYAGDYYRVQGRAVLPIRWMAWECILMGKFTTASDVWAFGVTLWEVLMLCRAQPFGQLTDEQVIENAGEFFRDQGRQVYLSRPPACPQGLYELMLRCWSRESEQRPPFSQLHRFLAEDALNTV
T1 sequence (P07339 65-162 limits assumed): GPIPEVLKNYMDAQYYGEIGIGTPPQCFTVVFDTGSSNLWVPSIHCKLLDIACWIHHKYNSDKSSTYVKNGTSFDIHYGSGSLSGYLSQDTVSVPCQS
T1 sequence (P07339 169-412 limits assumed): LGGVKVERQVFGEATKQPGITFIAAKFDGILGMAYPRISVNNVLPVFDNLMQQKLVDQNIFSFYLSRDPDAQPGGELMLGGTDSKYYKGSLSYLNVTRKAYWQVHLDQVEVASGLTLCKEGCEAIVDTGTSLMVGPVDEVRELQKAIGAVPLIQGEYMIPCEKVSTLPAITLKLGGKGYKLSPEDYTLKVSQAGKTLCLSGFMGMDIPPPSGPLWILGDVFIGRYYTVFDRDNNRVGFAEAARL
Protein GPR107, sequence (Q5VW38 whole entry): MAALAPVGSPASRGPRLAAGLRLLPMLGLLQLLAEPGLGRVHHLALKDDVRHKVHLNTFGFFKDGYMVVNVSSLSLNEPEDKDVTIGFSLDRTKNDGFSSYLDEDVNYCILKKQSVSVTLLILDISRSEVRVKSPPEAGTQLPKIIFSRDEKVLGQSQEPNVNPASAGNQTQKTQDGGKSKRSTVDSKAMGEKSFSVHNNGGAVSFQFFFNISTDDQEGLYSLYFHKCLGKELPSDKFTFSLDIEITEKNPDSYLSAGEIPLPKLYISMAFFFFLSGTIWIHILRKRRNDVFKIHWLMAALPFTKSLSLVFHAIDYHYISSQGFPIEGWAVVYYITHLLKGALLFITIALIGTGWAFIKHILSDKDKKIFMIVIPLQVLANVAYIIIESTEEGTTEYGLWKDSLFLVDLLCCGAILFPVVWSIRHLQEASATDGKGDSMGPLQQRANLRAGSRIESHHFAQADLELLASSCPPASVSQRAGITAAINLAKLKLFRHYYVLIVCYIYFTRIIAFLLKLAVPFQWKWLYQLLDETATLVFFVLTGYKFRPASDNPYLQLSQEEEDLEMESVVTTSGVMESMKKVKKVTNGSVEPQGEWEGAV

As for `CC1CN(c2cncnc2)Cc2cc(C(=O)Nc3cc(CN4CCN(C)CC4)cc(C(F)(F)F)c3)ccc21` (stereo unspecified), the IC50 in the data set with MDA-MB-231 was 6990 nM; with SK-BR-3 it was 6620 nM; with MCF7, 3380 nM. Further, on Cathepsin D [1], the result was Active. At Cathepsin D [2], the “inhibition (INH)” value is listed as “Active”.

Regarding `CC1CN(c2cncnc2)Cc2cc(C(=O)Nc3cc(CN4CCN(CCC(=O)NCCCNC(=O)OC5CC/C=C/CCC5)CC4)cc(C(F)(F)F)c3)ccc21` (stereo unspecified), the IC50 in [3] turned out to be 397 nM. In addition, the Drug uptake result in [4] is listed as “Active”.

For `C#CCCC1(CC(=O)N2CCN(Cc3cc(NC(=O)c4ccc5c(c4)CN(c4cncnc4)CC5C)cc(C(F)(F)F)c3)CC2)N=N1` (stereo unspecified), the Activity entry on Cathepsin D [5] is listed as “Not Active”; at Cathepsin D [9], “Active”; at Cathepsin D [10] it was “Active”; at Cathepsin D [11] it was “Active”; in data set [12] it was “Active”; at Protein GPR107, “Active”. Besides, the IC50 in [3] is 259 nM. In addition, the Drug uptake result in data set [6] and in data set [8] was “Active” in each case. The outcome in data set [7], in data set [13] and in data set [14] was Active.

With `C#CCCC1(CCN2CCN(Cc3cc(NC(=O)c4ccc5c(c4)CN(c4cncnc4)CC5C)cc(C(F)(F)F)c3)CC2)N=N1` (stereo unspecified), the IC50 in data set [3] was 577 nM. Moreover, the Drug uptake result in [6] and in data set [8] was “Active” each time. Further, the result in data set [7], in data set [13] and in data set [14] was Active. Further, on Cathepsin D [9], the outcome was Active.

In general, IC50 refers to the concentration that gives 50% inhibition.
